# Screening results (PubChem)
# Calb FLC: C. albicans growth modulation with fluconazole. C. albicans CaCi-2 (fluconazole-resistant clinical isolate) + fluconazole, Alamar Blue growth, 48 h. growth inhibition, % (test concentration not listed). 300,000 tested, 0.57% active;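 active = growth inhibition above about 58% in most replicates, limit read from the data, passing the limit was not always enough; inconclusive = exactly half the replicates above a set limit; inactive = most replicates below a set limit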;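 also: all wells also contain fluconazole at 8 µg/ml as a sub-toxic cotreatment; 0% = median of DMSO wells and 100% = median of geldanamycin control wells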
# procasp7 counter: counter-screen: procaspase-7 (human) activation; P55210; recombinant procaspase-7, Ac-DEVD-pNA absorbance 405 nm; D23A/D198A/D206A triple mutant, cannot self-cleave; scale: DMSO 0, 5 µM enzyme 100; activation, % at 8.5 µM; 330,000 tested, 0.093% active; AID 463210;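 active = percent activation above the screen-wide mean plus 3 SD, cut at about 25% in these data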
# Target sequence (P55210 whole entry D23A/D198A/D206A): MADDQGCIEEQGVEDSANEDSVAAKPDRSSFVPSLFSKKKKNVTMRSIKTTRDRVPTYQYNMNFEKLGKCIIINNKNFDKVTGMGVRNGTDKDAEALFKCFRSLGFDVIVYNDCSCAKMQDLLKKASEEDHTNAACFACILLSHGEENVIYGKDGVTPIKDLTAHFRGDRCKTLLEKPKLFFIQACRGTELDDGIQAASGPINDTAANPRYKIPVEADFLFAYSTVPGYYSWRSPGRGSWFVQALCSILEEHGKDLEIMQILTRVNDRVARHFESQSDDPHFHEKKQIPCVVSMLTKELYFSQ
#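 Assay system: Uncleavable procaspase-7 mutant enzyme; Input: 2 µM procaspase-7 mutant as dispensed; Also added: DEVD-pNA substrate; Medium: Zinc-free HEPES pH 7.4 with 300 mM NaCl, 0.01% Triton X-100; Timing: 1 h compound preincubation, 2 h substrate cleavage, 25 °C; Measured by: Epi-absorbance of released pNA at 405 nm, two timepoints.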
# GAA850 FXN act: activators of GAA850 frataxin (FXN) promoter | activation, % at 6 µM | AID 540364 | HEK293 lucGAA850 FXN promoter luciferase reporter, 24 h; percent of 10 µM SAHA response | 360,000 tested, 0.56% active;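 active = activation above the average of all compounds screened plus 3 SD, cutoff fixed separately per campaign, cut at about 7.5% in these data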;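 also: 0% = DMSO wells and 100% = 10 µM SAHA wells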
# proCasp3 act: activates human procaspase-3. activation, % at 8.5 µM. recombinant procaspase-3 D3A, Ac-DEVD-pNA absorbance 405 nm. 330,000 tested, 0.11% active;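 active = activation above the mean of all tested compounds plus 3 SD, cut at about 21% in these data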;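 also: 0% = DMSO alone and 100% = DMSO wells spiked with extra 5 µM PC-3 D3A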
# Target sequence (P42574 whole entry D9A/D28A/D175A): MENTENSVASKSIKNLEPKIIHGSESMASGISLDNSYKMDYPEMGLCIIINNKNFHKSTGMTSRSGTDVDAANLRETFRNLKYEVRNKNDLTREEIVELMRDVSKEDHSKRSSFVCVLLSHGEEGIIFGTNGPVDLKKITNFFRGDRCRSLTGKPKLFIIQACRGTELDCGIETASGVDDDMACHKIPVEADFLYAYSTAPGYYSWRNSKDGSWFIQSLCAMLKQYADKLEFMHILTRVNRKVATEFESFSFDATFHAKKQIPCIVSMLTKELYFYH
#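 Evaluation: percent activation relative to control range; Material: Procaspase-3 D3A mutant, all three cleavage aspartates alanine; Compound: single dose, 8.5 µM nominal compound, 0.8% DMSO; Replication: one well per compound; Signal: absorbance at 405 nm, 0 and 120 min; Schedule: 1 h preincubation plus 2 h reaction at 25 °C.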
# Neddyl block: inhibitors of human cullin neddylation; TR-FRET cullin neddylation, biochemical; inhibition, % at 25 µM; 360,000 tested, 0.58% active; AID 651699; in the data active = inhibition above about 36%
# HIF activator: HIF pathway transcriptional activation; U2OS HRE-luciferase reporter, luminescence; normalized: DMSO 0%, desferrioxamine 100%; activation, % at 7.5 µM (by protocol); 300,000 tested, 0.32% active; AID 1910;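 active = mean activation of at least 10% of the iron chelator positive control signal, with at least half of replicates also reaching 10%; inconclusive = mean and replicate majority disagree about reaching 10%; inactive = mean and most replicates under 10%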
# Neddyl inh conf: cullin neddylation inhibition, confirmation; calls only at 25 µM; 1,800 tested, 13% active; shares compounds with Neddyl block; AID 652217; TR-FRET cullin neddylation biochemical assay; in the data active = inhibition above about 40%;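 also: neddylation substrate is the cullin 1 ring ligase complex with SKP2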
# Active calls of the source: *; i = inactive; u = inconclusive; x = no result given; + = active, no number. Shown are actives, neighbours in structure and some others; about 1.9% of the full set was active somewhere.
SMILES,Calb FLC,procasp7 counter,GAA850 FXN act,proCasp3 act,Neddyl block,HIF activator,Neddyl inh conf
COc1ccccc1N1CCN(Cc2ccc(OC)c(OC)c2OC)CC1,-26,-3,-1,0,0,1,x
CCCC(=O)N(C1CC(C)C(C#N)(C#N)C1(C#N)C#N)N(C)C (stereo not drawn),1,8,5,-2,53*,-5,x
CCOC(=O)CSc1ccc(-c2nc3ccccc3[nH]2)cn1,-4,-12,1,10,17,1,x
COC(=O)[C@@]1(Cc2ccccc2)[C@H]2C(=O)N(C)C(=O)[C@H]2[C@H]2CN=C(SCc3ccc(C)cc3)N21,x,-11,1,-1,-4,x,x
CC1(c2ccccc2)NC(=O)N(CC(=O)Nc2ccc3c(c2)OCO3)C1=O (stereo not drawn),-1,4,2,4,0,2,x
COc1cccc(-c2ccc(C#N)c(OC(=O)c3ccc(Cl)cc3)n2)c1,1,2,0,4,41*,0,i
COc1cccc(NC(=O)CN(C)CC(=O)Nc2ccc(C)c(S(=O)(=O)N3CCOCC3)c2)c1,x,x,0,x,-1,x,x
C/C(=N\NC(=O)C1CCCC1)c1ccc(Cl)c(Cl)c1,112*,x,5,x,-1,x,x
COC(=O)C1(C)NC(c2ccc(O)cc2)C2C(=O)N(c3ccc(C)cc3)C(=O)C21 (stereo not drawn),-12,0,0,-7,5,0,x
Cn1c(CC(=O)Nc2ccc(F)cc2)nnc1SCC(=O)Nc1nncs1,2,12,-1,-5,-5,-1,x
CCOC(=O)c1[nH]c2ccc(F)cc2c1NC(=O)CN1CCN(C/C=C/c2ccccc2)CC1,-2,7,0,0,42*,0,i
CC1CCN(c2ccccc2NC(=O)c2cc3ccccc3o2)CC1,-5,3,3,9,37*,0,i
COc1ccccc1C(=O)Nc1ccc2c(c1)nc1n2CCN(Cc2ccccc2)C1,37,7,1,5,54*,0,i
COC(=O)[C@@H](NCc1ccc(OC)c(B(O)O)c1)C(C)C,x,x,0,x,-2,x,x
CCOC(=O)N1CCN(C(=O)CSc2ccc3nnc(-c4ccccn4)n3n2)CC1,-13,7,0,5,44*,-1,i
O=S(=O)(CC(CN1CCCC1)N1CCCC1)c1ccc2ccccc2c1 (stereo not drawn),-3,2,-3,-2,6,0,x
CC(=O)NC(c1ccco1)c1cc(Cl)c2cccnc2c1O (stereo not drawn),x,x,-4,x,-13,x,x
c1ccc(-c2nc3cc4ccccc4cc3[nH]2)nc1,49,3,0,2,44*,-4,x
O=C(NC(=S)Nc1ccccc1)c1cc(-c2ccccc2)nc2ccccc12,8,-2,1,-12,-10,2,x
CCN(CC)C(=O)C1=C(C)N(Cc2ccc(F)cc2)C(=O)C(CC(=O)NCCN2CCOCC2)C1 (stereo not drawn),x,x,-2,x,6,x,x
CCN(C[C@H]1N[C@@](CC)(C(=O)OC)[C@H]2C(=O)N(Cc3ccccc3)C(=O)[C@@H]12)C(C)=O,x,17,2,3,1,x,x
Cc1ccccc1/C=N/n1c(-c2cc(-c3ccccc3)n[nH]2)n[nH]c1=S,-5,-16,0,-8,7,0,x
O=C(O)c1cc(N2CCCCC2)nc2ccccc12,x,x,0,x,42*,x,+
O=C(COc1ccccc1)NNC(=S)NC(=O)c1ccc(Cl)cc1Cl,105*,-17,x,-5,x,0,x
O=C(N/N=C\c1cc(Cl)ccc1O)c1ccc(S(=O)(=O)N2CCCCC2)cc1,92*,-26,-5,-5,7,45*,x
SMILES,Calb FLC,procasp7 counter,GAA850 FXN act,proCasp3 act,Neddyl block,HIF activator,Neddyl inh conf
CC(NC(=O)c1cccc(N(C)C)c1)c1ccc(-n2ccnc2)cc1 (stereo not drawn),1,-3,2,0,41*,0,i
CCN(CC)c1ccc2c(Cl)c(Br)c(=O)oc2c1,5,-54,-4,-51,27,14*,x
COc1ccccc1C(c1c(N)n(C)c(=O)n(C)c1=O)C(C)[N+](=O)[O-] (stereo not drawn),6,4,1,5,-11,0,x
CCCc1cc(=O)oc2c(C)c3occ(C)c3cc12,-21,4,3,-2,40*,2,i
CCNC(=O)COC(=O)c1cc(-c2ccc(OC)cc2)nc2ccccc12,14,7,3,17,57*,-19,x
CCCCNC(=O)COC(=O)c1c2c(nc3ccccc13)CCC2,-1,7,0,3,4,0,x
Nc1ccc(NC(=O)c2cccc(C(=O)Nc3ccc(N)cc3Cl)c2)c(Cl)c1,-3,12,-2,8,18,0,x
COc1cc(CN2C[C@@H](CO)O[C@@H](n3cnc4c(N(C)C(C)C)ncnc43)C2)cc(OC)c1OC,x,x,1,x,6,x,x
COc1ccc(/C=C/C(=O)NCc2ccc3c(c2)OCO3)cc1OC,-15,4,2,5,42*,0,i
COC(=O)COc1ccc2oc(=O)cc(-c3cc4cccc(OC)c4o3)c2c1,-11,8,-1,0,42*,0,i
Cc1ccc(S(=O)(=O)CC(=O)Nc2ccc3nc(C)sc3c2)cc1,41,6,-2,4,4,1,x
CCC1(c2ccc(F)cc2)NC(=O)N(CC(=O)N2CCN(C(=O)c3ccco3)CC2)C1=O (stereo not drawn),x,3,0,-1,-121,x,x
COCCN(C(=O)COC(=O)CCC1CCCCC1)c1c(N)n(Cc2ccccc2)c(=O)[nH]c1=O,x,x,0,x,4,x,x
Cn1c(=O)c2cc3ccccc3nc2n(C)c1=O,1,-10,0,-1,48*,0,+
Nc1cc2c(cc1Br)-c1c(C(=O)O)cccc1C2O (stereo not drawn),x,x,-3,x,39*,x,i
Oc1cnc2ccccc2c1CN1CCOCC1,2,-3,0,2,42*,-2,i
CCc1nnc(NC(=O)CSc2nnc(COc3ccccc3)n2-c2ccc(C)cc2)s1,21,7,2,-1,-16,-1,x
N#Cc1ccc(NC(=O)c2cc(=O)c3ccccc3o2)cc1,0,10,-1,8,41*,0,i
O=C(CCc1ccccc1)NC(c1cccs1)c1cc(Cl)c2cccnc2c1O (stereo not drawn),u,x,-4,x,12,102*,x
CN(C)c1ncnc2c1C(c1ccccc1)C(C)(C)O2 (stereo not drawn),x,x,-2,x,17,x,x
O=Cc1c[nH]c2cccc(OCc3ccccc3)c12,x,x,3,x,27,x,x
CC(C)Sc1nc(N)c2c3c(sc2n1)CN(C)CC3,-8,6,5,-5,26,13*,x
